Assay results published in ChEMBL document CHEMBL1122354, “Synthesis and antiarrhythmic activity of new [(dialkylamino)alkyl]pyridylacetamides” (1983).
Calls of active or inactive are those of the source. No cut-off for these calls is given here.

Tests used:
Canis familiaris [1] = experiment: Intracardiac conduction in anesthetized dogs, measured as SH; SH being the atrial His bundle conduction time; type: functional, Canis lupus familiaris, Atrioventricular bundle
Procedure, shortened: (§1)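 Mongrel dogs under sodium pentobarbital anesthesia. His bundle electrogram recorded via left heart catheterization. His potentials recorded before dosing and 5 and 15 min after each intravenous dose, at different pacing rates. SH (stimulus to His deflection) and HV intervals measured.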

Canis familiaris [2] = experiment: Antiarrhythmic potential in conscious dogs; type: functional, Canis lupus familiaris, Heart
Procedure, shortened: (§2)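 Mongrel dogs with experimental myocardial infarction, conscious, with ventricular tachycardia or runs of VT. Dosed 50 mg/kg orally as solution in distilled water or acacia gum during the acute phase (16–36 h). Positive response means ≥60% suppression of ventricular arrhythmias or induction of sinus rhythm. The duration of effect was recorded in min.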

Canis familiaris [3] = experiment: (§3) Intracardiac conduction in anesthetized dogs, measured as HV; HV being the conduction time in specific intraventricular tissue; type: functional, Canis lupus familiaris, Cardiac ventricle; set-up: concentration or dose not given beside the values; procedure, shortened: as §1
Canis familiaris [4] = experiment: Antiarrhythmic potential in conscious dogs; value ranges from +50 to +60; type: functional, Canis lupus familiaris, Heart; procedure, shortened: as §2
Canis familiaris [5] = experiment: Intracardiac conduction in anesthetized dogs, measured as SH; SH being the atrial His bundle conduction time; value ranges from +4 to +-85; type: functional, Canis lupus familiaris, Atrioventricular bundle; procedure, shortened: as §1
Canis familiaris [6] = experiment: Antiarrhythmic potential in conscious dogs; value ranges from +80 to +360; type: functional, Canis lupus familiaris, Heart; procedure, shortened: as §2
Canis familiaris [7] = experiment: Antiarrhythmic potential in conscious dogs; inactive.; type: functional, organism-based; conditions: Canis lupus familiaris; Heart; procedure, shortened: as §2
Canis familiaris [8] = experiment: Intracardiac conduction in anesthetized dogs, measured as SH; SH being the atrial His bundle conduction time; Value ranges from +0 to +10; type: functional, Canis lupus familiaris, Atrioventricular bundle; procedure, shortened: as §1
Canis familiaris [9] = experiment: as §3; type: functional, Canis lupus familiaris, Cardiac ventricle; procedure, shortened: as §1
Canis familiaris [10] = experiment: Antiarrhythmic potential in conscious dogs; value ranges from +45 to +360; type: functional, Canis lupus familiaris, Heart; procedure, shortened: as §2
Canis familiaris [11] = experiment: Intracardiac conduction in anesthetized dogs, measured as SH; SH being the atrial His bundle conduction time; value ranges from +40 to +100; type: functional, Canis lupus familiaris, Atrioventricular bundle; procedure, shortened: as §1
Canis familiaris [12] = experiment: Intracardiac conduction in anesthetized dogs, measured as HV; HV being the conduction time in specific intraventricular tissue; value ranges from +45 to +100; type: functional, Canis lupus familiaris, Cardiac ventricle; procedure, shortened: as §1
Canis familiaris [13] = experiment: Intracardiac conduction in anesthetized dogs, measured as SH; SH being the atrial His bundle conduction time; value ranges from +15 to +20; type: functional, Canis lupus familiaris, Atrioventricular bundle; procedure, shortened: as §1
Canis familiaris [14] = experiment: Intracardiac conduction in anesthetized dogs, measured as HV; HV being the conduction time in specific intraventricular tissue; value ranges from +25 to +30; type: functional, Canis lupus familiaris, Cardiac ventricle; procedure, shortened: as §1
Canis familiaris [15] = experiment: Antiarrhythmic potential in conscious dogs; value ranges from +20 to +270; type: functional, Canis lupus familiaris, Heart; procedure, shortened: as §2
Canis familiaris [16] = experiment: Antiarrhythmic potential in conscious dogs; Inactive.; type: functional, organism-based; conditions: Canis lupus familiaris; Heart; procedure, shortened: as §2
Canis familiaris [17] = experiment: Intracardiac conduction in anesthetized dogs, measured as SH; SH being the atrial His bundle conduction time; value ranges from +30 to +-55; type: functional, Canis lupus familiaris, Atrioventricular bundle; procedure, shortened: as §1
Canis familiaris [18] = experiment: Antiarrhythmic potential in conscious dogs; value ranges from 210-270; type: functional, Canis lupus familiaris, Heart; procedure, shortened: as §2
Canis familiaris [19] = experiment: Intracardiac conduction in anesthetized dogs, measured as SH; SH being the atrial His bundle conduction time; value ranges from +50 to +85; type: functional, Canis lupus familiaris, Atrioventricular bundle; procedure, shortened: as §1
Canis familiaris [20] = experiment: Intracardiac conduction in anesthetized dogs, measured as HV; HV being the conduction time in specific intraventricular tissue; value ranges from 35-80; type: functional, Canis lupus familiaris, Cardiac ventricle; procedure, shortened: as §1
Canis familiaris [21] = experiment: Antiarrhythmic potential in conscious dogs; value ranges from +190 to +270; type: functional, Canis lupus familiaris, Heart; procedure, shortened: as §2
Canis familiaris [22] = experiment: Intracardiac conduction in anesthetized dogs, measured as HV; HV being the conduction time in specific intraventricular tissue; value ranges from +2 to +-50; type: functional, Canis lupus familiaris, Cardiac ventricle; procedure, shortened: as §1
Canis familiaris [23] = experiment: Intracardiac conduction in anesthetized dogs, measured as SH; SH being the atrial His bundle conduction time; value ranges from +10 to +50; type: functional, Canis lupus familiaris, Atrioventricular bundle; procedure, shortened: as §1
Canis familiaris [24] = experiment: Antiarrhythmic potential in conscious dogs; value ranges from +155 to +300; type: functional, Canis lupus familiaris, Heart; procedure, shortened: as §2
Canis familiaris [25] = experiment: Intracardiac conduction in anesthetized dogs, measured as HV; HV being the conduction time in specific intraventricular tissue; value ranges from +100 to +210; type: functional, Canis lupus familiaris, Cardiac ventricle; procedure, shortened: as §1
Canis familiaris [26] = experiment: Intracardiac conduction in anesthetized dogs, measured as SH; SH being the atrial His bundle conduction time; value ranges from +70 to +120; type: functional, Canis lupus familiaris, Atrioventricular bundle; procedure, shortened: as §1
Canis familiaris [27] = experiment: Intracardiac conduction in anesthetized dogs, measured as SH; SH being the atrial His bundle conduction time; Value ranges from +8 to +100; type: functional, Canis lupus familiaris, Atrioventricular bundle; procedure, shortened: as §1
Canis familiaris [28] = experiment: Antiarrhythmic potential in conscious dogs; was tested and found that after 90 min the dogs died.; type: functional, Canis lupus familiaris, Heart
Canis familiaris [29] = experiment: Intracardiac conduction in anesthetized dogs, measured as HV; HV being the conduction time in specific intraventricular tissue; value ranges from + 60 to+135; type: functional, Canis lupus familiaris, Cardiac ventricle; procedure, shortened: as §1
Canis familiaris [30] = experiment: Antiarrhythmic potential in conscious dogs was calculated and found that after 60 minutes the dogs died.; type: functional, Canis lupus familiaris, Heart
Canis familiaris [31] = experiment: Antiarrhythmic potential in conscious dogs; the value ranges from +30 to +60; type: functional, Canis lupus familiaris, Heart
Canis familiaris [32] = experiment: Antiarrhythmic potential in conscious dogs; value ranges from +165 to +405; type: functional, Canis lupus familiaris, Heart; procedure, shortened: as §2
Canis familiaris [33] = experiment: Intracardiac conduction in anesthetized dogs, measured as SH; SH being the atrial His bundle conduction time; value ranges from +25 to +30; type: functional, Canis lupus familiaris, Atrioventricular bundle; procedure, shortened: as §1
Canis familiaris [34] = experiment: Intracardiac conduction in anesthetized dogs, measured as HV; HV being the conduction time in specific intraventricular tissue; value ranges from +0 to +30; type: functional, Canis lupus familiaris, Cardiac ventricle; procedure, shortened: as §1
Canis familiaris [35] = experiment: Intracardiac conduction in anesthetized dogs, measured as SH; SH being the atrial His bundle conduction time; Value ranges from +20 to +70; type: functional, Canis lupus familiaris, Atrioventricular bundle; procedure, shortened: as §1
Canis familiaris [36] = experiment: Intracardiac conduction in anesthetized dogs, measured as HV; HV being the conduction time in specific intraventricular tissue; Value ranges from 20-33; type: functional, Canis lupus familiaris, Cardiac ventricle; procedure, shortened: as §1
Canis familiaris [37] = experiment: Antiarrhythmic potential in conscious dogs;Value ranges from +27 to +280; type: functional, Canis lupus familiaris, Heart; procedure, shortened: as §2
Canis familiaris [38] = experiment: Antiarrhythmic potential in conscious dogs; the value ranges from +8 to +-240; type: functional, Canis lupus familiaris, Heart; procedure, shortened: as §2
Canis familiaris [39] = experiment: Intracardiac conduction in anesthetized dogs, measured as HV; HV being the conduction time in specific intraventricular tissue value ranges from +20 to +30; type: functional, Canis lupus familiaris, Cardiac ventricle; procedure, shortened: as §1
Canis familiaris [40] = experiment: Antiarrhythmic potential in conscious dogs; value ranges from +120 to +380; type: functional, Canis lupus familiaris, Heart; procedure, shortened: as §2
Canis familiaris [41] = experiment: Intracardiac conduction in anesthetized dogs, measured as SH; SH being the atrial His bundle conduction time value ranges from +15 to +35; type: functional, Canis lupus familiaris, Atrioventricular bundle; procedure, shortened: as §1

## CCC(C)C(CCN(C(C)C)C(C)C)(C(N)=O)c1ccccn1 (stereo unspecified)
Canis familiaris [1]
  Variation/Control: 0%
Canis familiaris [2]
  Actual duraction: 240 min
Canis familiaris [3]
  Variation/Control: 30%

## C=C[C@H]1CN2CC[C@H]1C[C@@H]2[C@@H](O)c1ccnc2ccc(OC)cc12 [QUINIDINE]
Canis familiaris [4]
  Actual duraction: 60 min

## CC(C)CC(CCN(C(C)C)C1CCCCC1)(C(N)=O)c1ccccn1 (stereo unspecified)
Canis familiaris [2]
  Actual duraction: 300 min
Canis familiaris [5]
  Variation/Control: 85%
Canis familiaris [3]
  Variation/Control: 50%

## CC(C)N(CCC(C(N)=O)(c1ccccn1)C(C)C)C(C)C (stereo unspecified)
Canis familiaris [1]
  Variation/Control: 10%
Canis familiaris [6]
  Actual duraction: 360 min
Canis familiaris [3]
  Variation/Control: 0%

## CC(C)CC(CCN1CCOCC1)(C(N)=O)c1ccccn1 (stereo unspecified)
Canis familiaris [7]
  Actual duraction: inactive
Canis familiaris [8]
  Variation/Control: 10%
Canis familiaris [9]
  Variation/Control: 0%

## CC(C)N(CCC(C(N)=O)c1ccccn1)C(C)C (stereo unspecified)
Canis familiaris [1]
  Variation/Control: 0%
Canis familiaris [7]
  Actual duraction: inactive
Canis familiaris [3]
  Variation/Control: 0%

## CC(C)N(CCC(CC1CCCCC1)(C(N)=O)c1ccccn1)C(C)C (stereo unspecified)
Canis familiaris [10]
  Actual duraction: 360 min
Canis familiaris [11]
  Variation/Control: 100%
Canis familiaris [12]
  Variation/Control: 100%

## CC(C)CC(CCN1C(C)CCCC1C)(C(N)=O)c1ccccn1 (stereo unspecified)
Canis familiaris [13]
  Variation/Control: 20%
Canis familiaris [14]
  Variation/Control: 30%
Canis familiaris [15]
  Actual duraction: 270 min

## CCN(CC)CCC(CC(C)C)(C(N)=O)c1ccccn1 (stereo unspecified)
Canis familiaris [1]
  Variation/Control: 15%
Canis familiaris [7]
  Actual duraction: inactive
Canis familiaris [3]
  Variation/Control: 0%

## CCCN(CCC)CCC(CC(C)C)(C(N)=O)c1ccccn1 (stereo unspecified)
Canis familiaris [1]
  Variation/Control: 20%
Canis familiaris [16]
  Actual duraction: inactive
Canis familiaris [3]
  Variation/Control: 0%

## CC(C)N(CCC(C(N)=O)(c1ccccn1)C1CCCCC1)C(C)C (stereo unspecified)
Canis familiaris [17]
  Variation/Control: 55%
Canis familiaris [18]
  Actual duraction: 270 min
Canis familiaris [3]
  Variation/Control: 40%

## CC(C)N(CCC(Cc1ccccc1)(C(N)=O)c1ccccn1)C(C)C (stereo unspecified)
Canis familiaris [19]
  Variation/Control: 85%
Canis familiaris [7]
  Actual duraction: inactive
Canis familiaris [20]
  Variation/Control: 80%

## CC(C)CC(CCN(C(C)C)C(C)C)(C(N)=O)c1cccnc1 (stereo unspecified)
Canis familiaris [1]
  Variation/Control: 20%
Canis familiaris [2]
  Actual duraction: 45 min
Canis familiaris [9]
  Variation/Control: 25%

## CC(C)CCC(CCN(C(C)C)C(C)C)(C(N)=O)c1ccccn1 (stereo unspecified)
Canis familiaris [21]
  Actual duraction: 270 min
Canis familiaris [22]
  Variation/Control: 50%
Canis familiaris [23]
  Variation/Control: 50%

## CCC(CCN(C(C)C)C(C)C)(C(N)=O)c1ccccn1 (stereo unspecified)
Canis familiaris [1]
  Variation/Control: 20%
Canis familiaris [24]
  Actual duraction: 300 min
Canis familiaris [3]
  Variation/Control: 0%

## CCCCCC(CCN(C(C)C)C(C)C)(C(N)=O)c1ccccn1 (stereo unspecified)
Canis familiaris [2]
  Actual duraction: 180 min
Canis familiaris [25]
  Variation/Control: 210%
Canis familiaris [26]
  Variation/Control: 120%

## CCC(C)N(CCC(CC(C)C)(C(N)=O)c1ccccn1)C(C)CC (stereo unspecified)
Canis familiaris [27]
  Variation/Control: 100%
Canis familiaris [28]
  Actual duraction: 90 min
Canis familiaris [29]
  Variation/Control: 135%

## CC(C)CC(CCN(C1CCCCC1)C1CCCCC1)(C(N)=O)c1ccccn1 (stereo unspecified)
Canis familiaris [1]
  Variation/Control: 45%
Canis familiaris [30]
  Actual duraction: 60 min
Canis familiaris [3]
  Variation/Control: 75%

## CC(C)N(CCC(C(N)=O)(c1ccccc1)c1ccccn1)C(C)C (stereo unspecified) [DISOPYRAMIDE]
Canis familiaris [31]
  Actual duraction: 60 min

## CC(C)CC(CCCN(C(C)C)C(C)C)(C(N)=O)c1ccccn1 (stereo unspecified)
Canis familiaris [1]
  Variation/Control: 15%
Canis familiaris [2]
  Actual duraction: 30 min
Canis familiaris [9]
  Variation/Control: 0%

## CC(C)N(CCC(CC(C)(C)C)(C(N)=O)c1ccccn1)C(C)C (stereo unspecified)
Canis familiaris [32]
  Actual duraction: 405 min
Canis familiaris [33]
  Variation/Control: 30%
Canis familiaris [34]
  Variation/Control: 30%

## CCC(CC)C(CCN(C(C)C)C(C)C)(C(N)=O)c1ccccn1 (stereo unspecified)
Canis familiaris [35]
  Variation/Control: 70%
Canis familiaris [36]
  Variation/Control: 33%
Canis familiaris [37]
  Actual duraction: 280 min

## CC(C)CC(CCN(C(C)C)C(C)C)(C(N)=O)c1ccncc1 (stereo unspecified)
Canis familiaris [1]
  Variation/Control: 110%
Canis familiaris [38]
  Actual duraction: 240 min
Canis familiaris [3]
  Variation/Control: 45%

## CCCC(CCN(C(C)C)C(C)C)(C(N)=O)c1ccccn1 (stereo unspecified)
Canis familiaris [1]
  Variation/Control: 15%
Canis familiaris [2]
  Actual duraction: 35 min
Canis familiaris [9]
  Variation/Control: 0%

## CC(C)CC(CCN(C(C)C)C(C)C)(C(N)=O)c1ccccn1 (stereo unspecified) [PENTISOMIDE]
Canis familiaris [39]
  Variation/Control: 30%
Canis familiaris [40]
  Actual duraction: 380 min
Canis familiaris [41]
  Variation/Control: 35%
